Substrate: O=c1[nH]c(=O)n([C@H]2C[C@H](O)[C@@H](CO)O2)cc1[N+](=O)[O-]
Test: Activity of Escherichia coli thymidine phosphorylase
Method in brief: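 Recombinant E. coli TP (0.00883 U per 0.2 ml) added to start a continuous spectrophotometric assay. Mix: 0.13 mM 5-nitro-2'-deoxyuridine substrate in 0.1 M potassium phosphate, pH 7.4, 25 °C, read at 355 nm in a microplate. Initial velocity compared with the mean of at least two no-inhibitor controls. Where derived, IC50 used at least five concentrations spanning the value.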

B1: Thymidine phosphorylase (Escherichia coli K-12), P07650 (protein)
chain: MFLAQEIIRKKRDGHALSDEEIRFFINGIRDNTISEGQIAALAMTIFFHDMTMPERVSLTMAMRDSGTVLDWKSLHLNGPIVDKHSTGGVGDVTSLMLGPMVAACGGYIPMISGRGLGHTGGTLDKLESIPGFDIFPDDNRFREIIKDVGVAIIGQTSSLAPADKRFYATRDITATVDSIPLITASILAKKLAEGLDALVMDVKVGSGAFMPTYELSEALAEAIVGVANGAGVRTTALLTDMNQVLASSAGNAVEVREAVQFLTGEYRNPRLFDVTMALCVEMLISGKLAKDDAEARAKLQAVLDNGKAAEVFGRMVAAQKGPTDFVENYAKYLPTAMLTKAVYADTEGFVSEMDTRALGMAVVAMGGGRRQASDTIDYSVGFTDMARLGDQVDGQRPLAVIHAKDENNWQEAAKAVKAAIKLADKAPESTPTVYRRISE
With B1 the kcat was 20 s⁻¹.
